# Reference: publication PMC10613959 (Toxicological Sciences, 2023)
# Where two headings read alike, the source gives them in different places.
# Columns and labels:
# [1] = Blood partitioning assay for Rbp; format: in vitro ADME; settings: both, human
# Outline: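 Fresh pooled mixed-gender human whole blood (lithium heparin) and reference plasma centrifuged from the same blood were each incubated with 5 µM test compound at 37°C, n = 3. Reactions were stopped at 0 and 60 min. Rbp was derived by LC-MS/MS from test compound concentration in control plasma versus whole-blood supernatant. Chlorthalidone 5 µM served as positive control.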
# [2] = Skin absorption parameters; parameters: species or system human; settings: Fitted
# Outline: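 A skin model in GastroPlus TCAT started from in silico predicted values for the vehicle, stratum corneum, epidermis and dermis. Its diffusivities and partition coefficients were fitted to skin penetration data: receptor-fluid time course where available, plus skin wash and layer distribution. Parameters were adjusted to minimise model–data difference and then used in the human dermal model. Vehicle/water partitioning is formulation-specific.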
# [3] = PBK population simulation of plasma concentrations; parameters: species or system human
# Outline: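 GastroPlus population simulations reproduced the clinical designs. Lotion or non-aerosol spray, 2 mg/cm2 over 75% body surface, once at 0 h on day 1 and 4 times daily at 2-h intervals on days 2–4 (mixed multiple-dose profile). Alternatively, a 4% formulation over 90% body surface, about 22 mg/kg bw, in 3 male and 3 female subjects. Simulated-mean/observed-mean ratios for Cmax and AUC0−t; 10th–90th percentiles generated.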
# [4] = Metabolic stability in primary human hepatocytes in suspension; format: in vitro ADME; settings: human, cryopreserved human hepatocytes in suspension (5 donor pool)
# Outline: (§1)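 Cryopreserved human hepatocytes (5-donor pool, 0.8 × 10^6 cells/ml) in Williams E medium (25 mM HEPES, 2 mM L-glutamine) were incubated with test compound at 0.1, 1 and 10 µM, 37°C, n = 3. Sampled at 0, 15, 60, 90, 180 and 240 min; solvent ≤0.5% DMSO or 1% ACN. Heat-inactivated hepatocytes were the negative control. Parent loss was measured by LC-MS. CLint = −k·V (k, slope of log concentration vs time; V, incubation volume/cell number).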
# human hepatocytes = test: as above; format: in vitro ADME
# Outline: as §1
# [5] = Scaling of in vitro CLint to in vivo CLint and CLliver; parameters: species or system human; settings: scaled from the mean in vitro CLint
# Outline: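 Mean in vitro hepatocyte CLint was scaled to in vivo CLint (l/h) using a scaling factor: million cells per gram of liver × grams of liver weight. In vivo CLint was then converted to hepatic clearance with two variations of the well-stirred liver model.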
# [6] = pig skin, 24 h, skin surface washed at 8 h; mean; ref Sasson et al. (2009); cited from earlier work
# [7] = human plasma, dermal, ref Schauer et al., 2006, cited from earlier work
# Cross filtration = format: in vitro ADME; settings: both, human, pooled human plasma
# Outline: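 Modified cross-ultrafiltration: 10 µM test compound in pooled mixed-gender human plasma, 60 min at 37°C, n = 3, then ultrafiltered beside blank plasma. Each retentate was mixed into the partner filtrate and the regenerated samples analysed by LC-MS/MS. Warfarin 10 µM was positive control. Stability was checked at 60 min against non-incubated control. Recovery-corrected mean PPB from filtrate; Fup = 100 − PPB.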
smiles,measurement,setting,value
"Cc1ccc(/C=C2/C(=O)C3(C)CCC2C3(C)C)cc1 (stereo not shown) [4-MBC, 4-methylbenzylidene camphor]","blood plasma ratio at 60 min, 5 µM",[1],0.88
same,Dermis diffusivity,[2],3.0E−08 cm^2/s
same,Dermis/water partition coefficient,[2],2.0E+00
same,Epidermis/water partition coefficient,[2],1.0E+02
same,Stratum corneum diffusivity,[2],6.1E−11 cm^2/s
same,Stratum corneum/water partition coefficient,[2],1.0E+03
same,Vehicle diffusivity,[2],7.8E−06 cm^2/s
same,Vehicle/water partition coefficient,[2]; vehicle/formulation specific,4.0E+04
same,AUC0 − t Fold Difference (Simulated Mean/Observed Mean),[3]; Female,0.8
same,Cmax Fold Difference (Simulated Mean/Observed Mean),[3]; Female,0.9
same,AUC0 − t Fold Difference (Simulated Mean/Observed Mean),[3]; Male,0.6
same,Cmax Fold Difference (Simulated Mean/Observed Mean),[3]; Male,0.6
same,hepatocyte CLint,[4],30 µL/min/1e6 cells
same,hepatocyte CLint at 0.1 µM,[4],34 µL/min/1e6 cells
same,hepatocyte CLint at 1 µM,[4],32.2 µL/min/1e6 cells
same,hepatocyte CLint at 10 µM,[4],23.8 µL/min/1e6 cells
same,depletion in suspension hepatocytes,"human hepatocytes; human suspension hepatocytes, compared with Naloxone",medium to fast depletion
same,In vivo CLint scaled,[5],216 l/h/kg liver
same,"Dermal delivery (Epidermis + dermis + receptor fluid), 4-MBC",[6],3.17%
same,"Epidermis + Dermis, distribution of 4-MBC",[6],2.9%
same,"Receptor fluid, distribution of 4-MBC",[6],0.25%
same,"Skin excess, distribution of 4-MBC",[6],4.5%
same,"Total recovery, 4-MBC",[6],87.8%
same,"Total strips (1–40), distribution of 4-MBC",[6],80.1%
same,"Observed AUC0 − t, Geometric mean",[7]; Female,0.4856 µg·h/mL
same,"Observed Cmax, Range",[7]; Female,0.0198 to 0.0312 µg/mL
same,"Observed AUC0 − t, Geometric mean",[7]; Male,0.9879 µg·h/mL
same,"Observed Cmax, Range",[7]; Male,0.0198 to 0.0839 µg/mL
same,"fraction unbound at 60 min, 10 µM",Cross filtration,0.0004
"C=CCN1CC[C@]23c4c5ccc(O)c4O[C@H]2C(=O)CC[C@@]3(O)[C@H]1C5 [Naloxone, reference compound]",hepatocyte CLint,[4],16.4 ± 1.6 µL/min/1e6 cells
same,remaining after 240 min,"human hepatocytes; positive control, human hepatocytes in suspension, 240 min",4.8 ± 1.9%
